Measured values from ChEMBL document CHEMBL5058577, “EUbOPEN Chemogenomics Library 2 (Multiplex)” (2022).

System: HEK-293T
Assay: Multiplex assay against HEK293T
Assay type: toxicity, cell-based
Conditions: human
How it was run: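 Imaging took place on a CQ1 microscope at 37°C and 5% CO2 once compound had been added to live cells stained at seeding with Hoechst33342, BioTracker Green Microtubule Cytoskeleton Dye, MitoTracker Red and Annexin V Alexa Fluor 680. CellPathfinder machine-learning gating classed cells as Hoechst high-intensity objects or normal cells, classed normal cells as having healthy, pyknosed or fragmented nuclei, and classed pyknosed cells as mitotic or apoptotic. Tubulin, mitochondrial-mass and membrane-permeability phenotypes are per cents of the healthy-nucleus cells.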

[1] = 12 h, 1 µM, compound concentration 1 uM, replicate 1
[2] = 12 h, 1 µM, compound concentration 1 uM, replicate 2
[3] = 12 h, 10 µM, compound concentration 10 uM, replicate 1
[4] = 12 h, 10 µM, compound concentration 10 uM, replicate 2
[5] = 24 h, 1 µM, compound concentration 1 uM, replicate 1
[6] = 24 h, 1 µM, compound concentration 1 uM, replicate 2
[7] = 24 h, 10 µM, compound concentration 10 uM, replicate 1
[8] = 24 h, 10 µM, compound concentration 10 uM, replicate 2
[9] = 48 h, 1 µM, compound concentration 1 uM, replicate 1
[10] = 48 h, 1 µM, compound concentration 1 uM, replicate 2
[11] = 48 h, 10 µM, compound concentration 10 uM, replicate 1
[12] = 48 h, 10 µM, compound concentration 10 uM, replicate 2

N#Cc1cc(F)cc(-c2nc(-c3ccc(F)cn3)no2)c1
Population Apoptotic (%) [1]: 38% | Population Fragmented Nuclei (%) [1]: 10% | Population Healthy Nuclei (%) [1]: 76% | Population Hoechst High Intensity Objects (%) [1]: 5% | Population Membrane Permeable-Phenotype (%) [1]: 0% | Population Mitochondria Different-Phenotype (%) [1]: 41% | Population Mitotic Cells (%) [1]: 61% | Population Normal (%) [1]: 95% | Population Pyknosed Nuclei (%) [1]: 12% | Population Tubulin-Different-Phenotype (%) [1]: 25% | Total Cell Count [1]: 280 | Population Apoptotic (%) [2]: 64% | Population Fragmented Nuclei (%) [2]: 6% | Population Healthy Nuclei (%) [2]: 77% | Population Hoechst High Intensity Objects (%) [2]: 8% | Population Mitochondria Different-Phenotype (%) [2]: 55% | Population Mitotic Cells (%) [2]: 36% | Population Normal (%) [2]: 91% | Population Pyknosed Nuclei (%) [2]: 15% | Population Tubulin-Different-Phenotype (%) [2]: 22% | Total Cell Count [2]: 342 | Population Apoptotic (%) [3]: 45% | Population Fragmented Nuclei (%) [3]: 10% | Population Healthy Nuclei (%) [3]: 73% | Population Hoechst High Intensity Objects (%) [3]: 4% | Population Membrane Permeable-Phenotype (%) [3]: 0% | Population Mitochondria Different-Phenotype (%) [3]: 51% | Population Mitotic Cells (%) [3]: 55% | Population Normal (%) [3]: 95% | Population Pyknosed Nuclei (%) [3]: 16% | Population Tubulin-Different-Phenotype (%) [3]: 29% | Total Cell Count [3]: 383 | Population Fragmented Nuclei (%) [4]: 8% | Population Healthy Nuclei (%) [4]: 77% | Population Hoechst High Intensity Objects (%) [4]: 10% | Population Mitochondria Different-Phenotype (%) [4]: 61% | Population Mitotic Cells (%) [4]: 54% | Population Normal (%) [4]: 89% | Population Pyknosed Nuclei (%) [4]: 13% | Population Tubulin-Different-Phenotype (%) [4]: 22% | Total Cell Count [4]: 269 | Population Apoptotic (%) [5]: 43% | Population Fragmented Nuclei (%) [5]: 9% | Population Healthy Nuclei (%) [5]: 77% | Population Hoechst High Intensity Objects (%) [5]: 6% | Population Membrane Permeable-Phenotype (%) [5]: 0% | Population Mitochondria Different-Phenotype (%) [5]: 19% | Population Mitotic Cells (%) [5]: 56% | Population Normal (%) [5]: 93% | Population Pyknosed Nuclei (%) [5]: 12% | Population Tubulin-Different-Phenotype (%) [5]: 12% | Total Cell Count [5]: 353 | Population Apoptotic (%) [6]: 48% | Population Fragmented Nuclei (%) [6]: 7% | Population Healthy Nuclei (%) [6]: 82% | Population Hoechst High Intensity Objects (%) [6]: 7% | Population Mitochondria Different-Phenotype (%) [6]: 36% | Population Mitotic Cells (%) [6]: 51% | Population Normal (%) [6]: 92% | Population Pyknosed Nuclei (%) [6]: 9% | Population Tubulin-Different-Phenotype (%) [6]: 15% | Total Cell Count [6]: 463 | Population Apoptotic (%) [7]: 41% | Population Fragmented Nuclei (%) [7]: 10% | Population Healthy Nuclei (%) [7]: 74% | Population Hoechst High Intensity Objects (%) [7]: 4% | Population Membrane Permeable-Phenotype (%) [7]: 0% | Population Mitochondria Different-Phenotype (%) [7]: 34% | Population Mitotic Cells (%) [7]: 58% | Population Normal (%) [7]: 95% | Population Pyknosed Nuclei (%) [7]: 14% | Population Tubulin-Different-Phenotype (%) [7]: 18% | Total Cell Count [7]: 479 | Population Apoptotic (%) [8]: 39% | Population Healthy Nuclei (%) [8]: 79% | Population Hoechst High Intensity Objects (%) [8]: 8% | Population Mitochondria Different-Phenotype (%) [8]: 40% | Population Mitotic Cells (%) [8]: 60% | Population Normal (%) [8]: 91% | Population Pyknosed Nuclei (%) [8]: 9% | Population Tubulin-Different-Phenotype (%) [8]: 12% | Total Cell Count [8]: 363 | Population Apoptotic (%) [9]: 35% | Population Fragmented Nuclei (%) [9]: 15% | Population Healthy Nuclei (%) [9]: 77% | Population Hoechst High Intensity Objects (%) [9]: 1% | Population Membrane Permeable-Phenotype (%) [9]: 1% | Population Mitochondria Different-Phenotype (%) [9]: 16% | Population Mitotic Cells (%) [9]: 64% | Population Normal (%) [9]: 98% | Population Pyknosed Nuclei (%) [9]: 6% | Population Tubulin-Different-Phenotype (%) [9]: 11% | Total Cell Count [9]: 585 | Population Apoptotic (%) [10]: 27% | Population Fragmented Nuclei (%) [10]: 11% | Population Healthy Nuclei (%) [10]: 81% | Population Hoechst High Intensity Objects (%) [10]: 0% | Population Mitochondria Different-Phenotype (%) [10]: 18% | Population Mitotic Cells (%) [10]: 72% | Population Normal (%) [10]: 99% | Population Tubulin-Different-Phenotype (%) [10]: 10% | Total Cell Count [10]: 715 | Population Apoptotic (%) [11]: 39% | Population Fragmented Nuclei (%) [11]: 16% | Population Healthy Nuclei (%) [11]: 75% | Population Hoechst High Intensity Objects (%) [11]: 1% | Population Membrane Permeable-Phenotype (%) [11]: 1% | Population Mitochondria Different-Phenotype (%) [11]: 18% | Population Mitotic Cells (%) [11]: 60% | Population Normal (%) [11]: 98% | Population Pyknosed Nuclei (%) [11]: 8% | Population Tubulin-Different-Phenotype (%) [11]: 9% | Total Cell Count [11]: 643 | Population Apoptotic (%) [12]: 48% | Population Healthy Nuclei (%) [12]: 77% | Population Hoechst High Intensity Objects (%) [12]: 4% | Population Mitochondria Different-Phenotype (%) [12]: 22% | Population Mitotic Cells (%) [12]: 51% | Population Normal (%) [12]: 95% | Population Pyknosed Nuclei (%) [12]: 5% | Population Tubulin-Different-Phenotype (%) [12]: 11% | Total Cell Count [12]: 501
